RAM inhibit = inhibitors of the yeast RAM network | AID 868 | 190,000 tested, 1.8% active | inhibition, % at 50 µM | S. cerevisiae dse1pr::URA3 reporter, 5-FOA growth OD615, 2 d; analog-sensitive cbk1-as2 kinase mutant strain;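 active = inhibition above a set limit, 3 SD over mean compound inhibition, cut at about 8.4% in these data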;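 also: 0% = DMSO-only wells with no growth and 100% = 10 µM 1-NA-PP1 full growth; inhibition rescues growth on 5-FOA so higher OD means more RAM inhibition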
Measles CPE = protection of cells from measles virus. Measles virus-infected cells, CPE protection, absorbance. protection (pct of control), % at 4 µM. 140,000 tested, 1.5% active; in the data active = protection mostly above about 24%, no sharp cut-off; inactive = mostly below about 26%
hDAT+cocaine = human DAT dopamine uptake with cocaine, either direction | Q01959 | LLC-PK1 hDAT cells, [14C]-dopamine uptake with cocaine IC80; actives deviate in either direction | B-score at 10 µM | 110,000 tested, 1.3% active;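 active = Z score or B-score, a plate-position-corrected score, falls beyond the plate's 99.7% confidence bounds, in either direction; inactive = both scores lie inside the 99.7% bounds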;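 also: scored against the spread of the other compound wells on the same plate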
Target sequence (Q01959 whole entry, looked up): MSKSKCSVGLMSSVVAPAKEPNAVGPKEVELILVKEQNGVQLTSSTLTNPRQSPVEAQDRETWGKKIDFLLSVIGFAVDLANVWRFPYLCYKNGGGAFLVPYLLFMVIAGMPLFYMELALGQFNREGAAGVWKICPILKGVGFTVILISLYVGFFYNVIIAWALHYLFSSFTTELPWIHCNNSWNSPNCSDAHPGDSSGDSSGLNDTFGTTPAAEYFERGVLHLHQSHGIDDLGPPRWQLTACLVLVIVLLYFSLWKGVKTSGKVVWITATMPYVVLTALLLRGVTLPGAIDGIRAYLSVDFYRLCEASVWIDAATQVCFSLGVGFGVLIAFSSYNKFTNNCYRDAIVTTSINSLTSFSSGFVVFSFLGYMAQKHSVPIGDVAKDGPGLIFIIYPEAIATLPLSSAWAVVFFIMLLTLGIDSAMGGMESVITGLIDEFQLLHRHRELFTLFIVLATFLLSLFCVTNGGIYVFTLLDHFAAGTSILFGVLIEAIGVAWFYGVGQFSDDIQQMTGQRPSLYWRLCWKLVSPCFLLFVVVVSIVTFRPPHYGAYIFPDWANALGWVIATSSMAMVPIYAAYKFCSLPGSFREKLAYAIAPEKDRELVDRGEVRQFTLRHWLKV
BB579 growth dn = chemicals that inhibit yeast BB579 growth in restrictive medium (lifespan-shortening candidates). S. cerevisiae BB579 growth, OD615, 48 h. inhibition, % at 10 µM. 140,000 tested, 0.51% active. AID 804;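 active = inhibition above a set limit, 3 SD over the mean compound inhibition, cut at about 44% in these data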
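Detection: OD615 turbidity measurement; Material: Saccharomyces cerevisiae DeaD strain BB579, replicative lifespan model yeast; Timing: 48 h exposure, 30 °C; Doses: single 10 µM dose; Medium: CSMM-D restrictive synthetic medium containing dextrose (glucose); Controls: amphotericin B at 10 µg/mL as positive control.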
WT yeast gro inh = growth inhibition of WT yeast, mitochondrial fusion screen. inhibition, % at 10 µM. AID 1362. 190,000 tested, 2.1% active. mitochondrial fusion phenotypic screen, WT strain; in the data active = inhibition above about 58%; tested in S. cerevisiae
Yeast lifespan up = extends the lifespan of yeast. S. cerevisiae growth with nicotinamide, OD615; deaD strain in restrictive glucose medium. AID 775. inhibition of the nicotinamide effect, % at 10 µM. 130,000 tested, 0.68% active;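 active = inhibition above a set limit, placed 3 SD over the median of all compounds, cut at about 26% in these data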;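 also: 0% = nicotinamide-treated wells and 100% = cells grown without nicotinamide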
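System: DeaD-strain S. cerevisiae / Buffer or medium: CSMM-D, restrictive glucose (dextrose) synthetic minimal medium / Probe or stimulus: nicotinamide, 1.5 mM, co-present with compound / Compound: one concentration, 10 µM, DMSO 0.25% / Incubation: 48 h compound exposure at 30 °C, humidified / Technique: optical density (absorbance) at 615 nm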
* marks the source's active call; other numbers are inactive results. Rows were chosen to be rich in hits. Some 6.1% of all compounds tested hit in one or more screens of this group.

How did COc1cccc(CNC(=O)c2nnn(-c3ccc(OC(F)(F)F)cc3)c2N)c1 do in these assays?
RAM inhibit: -0.3; Measles CPE: 6.8; hDAT+cocaine: -0.163; BB579 growth dn: -28.1; WT yeast gro inh: 17.2; Yeast lifespan up: -8.0

Results for CCn1c(SCC(=O)Nc2nc3ccc(OC)cc3s2)nc2c1c(=O)n(C)c(=O)n2C ?
RAM inhibit: 1.9; Measles CPE: 27.5*; hDAT+cocaine: 1.03; BB579 growth dn: -34.8; WT yeast gro inh: 28.9; Yeast lifespan up: -4.1

What do the screens show for `S=c1nc[nH]c2c1sc1nc(-c3ccccc3)c3c(c12)CCCC3`?
RAM inhibit: 3.8; Measles CPE: 3.7; BB579 growth dn: -9.8; WT yeast gro inh: 97.2*; Yeast lifespan up: -1.6

What do the screens show for `COc1ccc(C2C(Oc3ccccc3C)C(=O)N2Cc2ccc(F)cc2)cc1OC` (stereo not given)?
RAM inhibit: 8.9*; Measles CPE: 9.2; hDAT+cocaine: -0.316; BB579 growth dn: -46.3; WT yeast gro inh: -9.6; Yeast lifespan up: 4.2

How did COc1ccc(C(=O)Nc2nc(-c3cccs3)c(NC(C)=O)s2)cc1 do in these assays?
RAM inhibit: 2.2; Measles CPE: 6.5; hDAT+cocaine: -1.47; BB579 growth dn: -45.4; WT yeast gro inh: -19.3

What do the screens show for `CCOC(=O)c1c(C)oc2c1c(C=NCC1CCCO1)c(O)c1ccccc12` (stereo not given)?
RAM inhibit: 6.0; Measles CPE: 9.8; hDAT+cocaine: -0.579; BB579 growth dn: -61.6; WT yeast gro inh: -8.8; Yeast lifespan up: 29.1*

What do the screens show for `CCOc1ccc(CC(=O)NCC2(N3CCCCC3)CCCCC2)cc1`?
RAM inhibit: 1.5; WT yeast gro inh: -4.9

How did Nc1nnc(N)c2ccccc12 do in these assays?
RAM inhibit: 0.6; WT yeast gro inh: -1.7

How did Oc1ccc(COCc2ccccc2)c2cccnc12 do in these assays?
RAM inhibit: 0.7; Measles CPE: 2.2; hDAT+cocaine: -0.849; BB579 growth dn: 99.2*; WT yeast gro inh: -0.7; Yeast lifespan up: -16.4

What do the screens show for `O=C(c1ccccc1)c1cc(Cl)ccc1N1C(=O)C=CC1=O`?
RAM inhibit: -0.9; WT yeast gro inh: 85.2*

How did Cc1nn(-c2ccccc2)c2ncc(C(=O)c3cc(Cl)ccc3O)cc12 do in these assays?
RAM inhibit: 6.7; Measles CPE: 17.8; BB579 growth dn: -27.7; WT yeast gro inh: 19.5; Yeast lifespan up: -6.9

What do the screens show for `O=C(CCCOc1ccccc1)NC(=S)Nc1ccccc1`?
RAM inhibit: 2.1; WT yeast gro inh: 14.8

Results for Cc1ccc(C(=O)N/C(=C/c2ccco2)C(=O)NCCc2c[nH]c3ccccc23)cc1 ?
RAM inhibit: -0.6; Measles CPE: 24.0; BB579 growth dn: -0.4; WT yeast gro inh: 3.8; Yeast lifespan up: 4.2

How did CCOC(=O)N/N=C(/C)c1cccc(-n2cnnn2)c1 do in these assays?
RAM inhibit: 0.9; WT yeast gro inh: 6.5

How did Cc1cccc(Sc2ccc([N+](=O)[O-])cc2[N+](=O)[O-])n1 do in these assays?
RAM inhibit: 1.2; Measles CPE: 38.7*; BB579 growth dn: -18.9; WT yeast gro inh: 9.2; Yeast lifespan up: 1.3

What do the screens show for `CC(C)(C)C(=O)Nc1cc(S(=O)(=O)Nc2ccc(Cl)cc2)ccc1Cl`?
RAM inhibit: 11.2*; Measles CPE: 3.6; BB579 growth dn: -25.4; WT yeast gro inh: 45.0; Yeast lifespan up: 8.0

What do the screens show for `C=CCOc1nc(-c2ccncc2)nc2ccccc12`?
RAM inhibit: 0.1; Measles CPE: 30.0*; hDAT+cocaine: 0.153; BB579 growth dn: -20.9; WT yeast gro inh: 9.1; Yeast lifespan up: -18.5

How did CCN(CCO)Cc1csc2ccc(Cl)cc12 do in these assays?
RAM inhibit: -0.5; Measles CPE: 3.2; BB579 growth dn: -41.8; WT yeast gro inh: -8.0; Yeast lifespan up: 4.7

Results for CCNC(=S)N(CCc1c(C)[nH]c2ccc(Cl)cc12)Cc1ccco1 ?
RAM inhibit: 4.3; WT yeast gro inh: 77.9*

Screening data as filed in PubChem BioAssay.
